# Source: PubChem
# Shown are actives, neighbours in structure and some others; about 3.5% of the full set was active somewhere.
# PAFAH1B3 inh – PAFAH1B3 enzyme inhibitors, primary screen, biochemical, fluorescence polarization, human. 0.28% of 340,000 active. AID 492972, 2010. recombinant PAFAH1B3, FP-rhodamine probe. inhibition, % at 3.39 µM;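 active = inhibition above the screen-wide average of all tested compounds plus 3 SD, cut at about 25% in these data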;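 also: 0% = enzyme with DMSO only and 100% = wells lacking PAFAH1B3 protein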
# Target sequence (Q15102 whole entry, looked up): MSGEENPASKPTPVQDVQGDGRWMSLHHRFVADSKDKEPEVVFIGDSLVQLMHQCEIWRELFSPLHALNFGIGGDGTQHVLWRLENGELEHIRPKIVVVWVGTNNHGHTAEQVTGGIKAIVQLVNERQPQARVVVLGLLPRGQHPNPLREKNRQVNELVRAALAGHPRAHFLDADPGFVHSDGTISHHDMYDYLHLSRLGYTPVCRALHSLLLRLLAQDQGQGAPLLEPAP
# PAFAH2 inh – PAFAH2 enzyme inhibitors, primary screen, biochemical, fluorescence polarization, human. Platelet-activating factor acetylhydrolase 2, cytoplasmic (Homo sapiens), Q99487. recombinant PAFAH2, FP-rhodamine activity probe. inhibition, % at 3.39 µM. 0.99% of 340,000 active. AID 492956, 2010;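 active = inhibition above the mean over all tested compounds plus 3 SD, cut at about 30% in these data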;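 also: inhibitors block probe labeling of enzyme so polarization drops; 0% = enzyme with DMSO and 100% = wells lacking PAFAH2 protein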
# pPAFAH inh – pPAFAH enzyme inhibitors, primary screen, biochemical, fluorescence polarization, human; AID 463082, 2010; Platelet-activating factor acetylhydrolase (Homo sapiens), Q13093; inhibition, % at 3.39 µM; recombinant pPAFAH, FP-rhodamine probe fluorescence polarization; 1.5% of 330,000 active;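 active = inhibition above the mean inhibition across the screen plus 3 SD, cut at about 25% in these data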;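 also: inhibitors block binding of the rhodamine activity-based probe so polarization drops; 0% = enzyme with DMSO and 100% = wells lacking pPAFAH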
# PAFAH1B2 FP inh – PAFAH1B2 enzyme inhibitors, primary screen, biochemical, fluorescence polarization, human; Platelet-activating factor acetylhydrolase IB subunit alpha2 (Homo sapiens), P68402; recombinant PAFAH1B2, FP-rhodamine activity probe; inhibition, % at 3.39 µM; 1.2% of 340,000 active; AID 492953, 2010;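 active = inhibition above the mean of all tested compounds plus 3 SD, cut at about 24% in these data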;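 also: 0% = enzyme with DMSO and 100% = wells lacking PAFAH1B2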
# Target sequence (P68402 whole entry, looked up): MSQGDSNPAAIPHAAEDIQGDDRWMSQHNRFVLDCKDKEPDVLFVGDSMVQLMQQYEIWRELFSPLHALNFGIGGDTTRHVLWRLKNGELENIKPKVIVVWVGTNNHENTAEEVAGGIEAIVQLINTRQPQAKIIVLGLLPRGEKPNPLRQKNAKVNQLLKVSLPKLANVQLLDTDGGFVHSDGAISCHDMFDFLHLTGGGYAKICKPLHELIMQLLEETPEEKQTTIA
# Apaf1 inhib – inhibitors of human Apaf-1 apoptosome, primary screen, biochemical, DEVD-Rh110 fluorescence, uHTS | reconstituted apoptosome caspase-3 activity | inhibition, % at 20 µM | 0.71% of 330,000 active; active = inhibition of at least 40% at 20 µM;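 also: plate controls were DMSO wells for no effect and DEVD-CHO caspase inhibitor wells for full effect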
#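 Assay system – apoptosome proteins · Medium – Hepes buffer, pH 7.5 · Also added – cytochrome c with DEVD-Rh110 · Timing – 30 min compound preincubation, 50 min activation, room temperature · Detection – Rh110 fluorescence, excitation 480 nm, emission 540 nm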
# PREPL inh – PREPL enzyme inhibitors, primary screen, biochemical, fluorescence polarization | Prolyl endopeptidase-like (Homo sapiens), Q4J6C6 | inhibition, % at 5.96 µM | 0.68% of 320,000 active | recombinant PREPL, fluorescence polarization activity-based probe; in the data active = inhibition above about 43%;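 also: 0% = enzyme with DMSO and 100% = wells lacking enzyme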
# pPAFAH confirm – pPAFAH (PLA2G7) enzyme inhibitors, confirmation, biochemical, fluorescence polarization, human | inhibition, % at 3.39 µM | recombinant pPAFAH, FP-Rh probe fluorescence polarization | 72% of 2,300 active | shares compounds with pPAFAH inh;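 active = mean inhibition of the triplicate above the hit cutoff set for the earlier primary screen, cut at about 25% in these data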;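 also: 0% = enzyme with DMSO and 100% = wells lacking pPAFAH enzyme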
# The depositor's hits bear a star; . = no result given.
SMILES,PAFAH1B3 inh,PAFAH2 inh,pPAFAH inh,PAFAH1B2 FP inh,Apaf1 inhib,PREPL inh,pPAFAH confirm
c1cc(CNc2ccc(N3CCOCC3)cc2)ccn1,-1.9,4.5,9.3,3.2,-8.3,21.7,.
Cc1cc(O)c(Oc2cc(C)cc(O)c2O)c(O)c1,9.6,23.7,39.1*,11.1,-6.9,1.9,14.8
CC(=O)N1CCN(C(=O)c2ccc(NS(=O)(=O)c3ccc(Cl)c(Cl)c3)cc2)CC1,10.7,3.7,.,3.7,.,.,.
CC(C(=O)Nc1ccc(C(=O)O)c(O)c1)N1C(=O)/C(=C\c2ccco2)SC1=S (centres undefined),16.2,18.1,38.2*,8.1,6.9,4.8,12.9
O=C(/C=C/c1ccccc1)c1cc(Br)ccc(=O)c1O,11.5,36.7*,36.0*,2.9,11.0,10.9,23.4
O=C(CN1C(=O)/C(=C/c2ccco2)SC1=S)Nc1ccc(C(=O)O)c(O)c1,7.2,9.1,41.0*,-0.6,11.5,-2.0,14.2
Cn1c(=N)n(CC(=O)c2ccc(Br)cc2)c2ccccc21,-6.5,0.7,34.5*,1.7,10.2,14.1,5.6
Nc1c(C(=O)Nc2nccs2)sc2nc(-c3cccs3)cc(C(F)(F)F)c12,1.1,4.1,14.3,-1.8,3.5,21.3,.
O=C(/C=C/c1ccco1)NC(=S)Nc1ccc(N2CCCC2)cc1,0.8,0.8,47.0*,2.0,11.1,24.4,13.7
Nc1ccc2nc(-c3cccnc3)[nH]c2c1,6.3,-3.9,39.5*,-0.4,20.0,13.4,-0.1
O=C1N/C(=N\S(=O)(=O)c2ccccc2)S/C1=C\c1cc([N+](=O)[O-])ccc1O,42.9*,30.6*,40.8*,38.4*,2.2,5.5,48.8*
O=C(CSCc1n[nH]c(=O)[nH]1)NCCOc1cccc(Oc2ccccc2)c1,6.8,-0.3,36.0*,6.5,-16.1,1.1,6.9
COc1ccc(NC(=S)NNc2ccc(S(=O)(=O)Nc3ccccc3C(=O)O)cc2[N+](=O)[O-])cc1,27.4*,63.9*,58.0*,15.7,15.7,13.6,81.9*
O=C(COC(=O)c1ccccc1Br)NCCc1ccc(F)cc1,1.7,-5.1,7.8,-0.1,-0.3,-22.1,.
COCCN(C(=O)COC(=O)c1cccs1)c1c(N)n(Cc2ccccc2)c(=O)[nH]c1=O,8.6,4.2,3.9,4.1,-4.4,-2.1,.
CCCCN1C(N)=NC[C@@H]1Cc1ccc(O)cc1,13.7,5.8,6.0,8.8,-1.4,7.7,.
COc1ccc(S(=O)(=O)CC(=O)c2cc3cc(Br)ccc3oc2=O)cc1,8.4,16.9,37.4*,17.6,16.4,1.4,32.6*
CC1CCCCC1n1c(=S)[nH]c2ccccc2c1=O (centres undefined),-0.1,-2.8,3.8,-2.5,4.7,-2.5,.
CN1CCS/C1=C/C=C1/SC(=S)N(Cc2ccccc2)C1=O,10.2,26.1,35.7*,2.3,.,25.0,26.6*
C#CCOCCOCCOCCNc1nc(N2CCN(C(=O)Cn3cc(CCCN=C(N)N)nn3)CC2)nc(N2CCN(C(=O)[C@H](CCCCN)n3cc(CCCC)nn3)CC2)n1,-1.2,-14.0,4.3,1.0,31.9,8.7,.
COc1ccc(CCN2C(=O)NC(NS(=O)(=O)c3ccc(NC(C)=O)cc3)(C(F)(F)F)C2=O)cc1OC (centres undefined),1.0,-2.9,0.8,-3.3,2.0,-8.6,.
O=C(NCc1ccc(F)cc1)c1c2c(nc3ccccc13)CCC2,1.8,4.9,35.7*,4.9,9.4,17.5,24.6*
COc1cccc(NC(=O)Nc2cc(C(=O)NC(C)C)ccc2N2CC3CC(C2)c2cccc(=O)n2C3)c1 (centres undefined),3.0,20.9,73.7*,3.9,-13.7,11.4,75.5*
